Our source for the Activity and IC50 values is ChEMBL document CHEMBL1157421, “Tenacigenin B derivatives reverse P-glycoprotein-mediated multidrug resistance inHepG2/Dox cells” (J Nat Prod, 2008).

Assay [1] is described as follows: Cell cycle arrest in multidrug resistant human HepG2/Dox cells assessed as accumulation in subG1 phase at 1 uM. The class given is functional, cell-based. In outline: (§1)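 Flow-cytometric cell-cycle profiling. About 2 × 10^5 cells were seeded per dish and left overnight, then exposed to medium with or without drug for 48 h. Cells were fixed in 70% EtOH at -20 °C overnight and treated with RNase A (100 µg/mL, 37 °C, 30 min). They were then stained with propidium iodide (40 µg/mL final) at room temperature for 5-10 min and read on a FACSCalibur.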

A short description of assay [2]: Growth inhibition of multidrug resistant human HepG2/Dox cells after 72 hrs by SRB assay. It counts as functional, cell-based. In outline: (§2)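 SRB growth assay giving IC50 values from at least three repeat experiments, reported as mean ± SD. HepG2/Dox is a doxorubicin-selected Pgp-overexpressing subline kept in 1.2 µM doxorubicin and grown drug-free for at least 7 days before use. Both lines grown in RPMI 1640 with 10% FBS at 37 °C, 5% CO2.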
(In general: In SRB staining, fixed cells bind dye roughly in proportion to their protein.)

Assay [3] in a line: Cell cycle arrest in multidrug resistant human HepG2/Dox cells assessed as accumulation in S phase at 1 uM. The class given is functional, cell-based. Put shortly: as §1
Assay [4] is described as follows: Cell cycle arrest in multidrug resistant human HepG2/Dox cells assessed as accumulation in G2/M phase at 50 uM. It counts as functional, cell-based. Put shortly:
as §1

Assay [5] is described as follows: Cell cycle arrest in multidrug resistant human HepG2/Dox cells assessed as accumulation in S phase at 50 uM. The class given is functional, cell-based. In outline:
as §1

Assay [6] in a line: Cell cycle arrest in multidrug resistant human HepG2/Dox cells assessed as accumulation in G0/G1 phase at 10 uM. It counts as functional, cell-based. Put shortly:
as §1

Assay [7] deals with HepG2. Put plainly: Cell cycle arrest in human HepG2 cells assessed as accumulation in S phase at 0.2 uM. It counts as functional. In outline:
(§3)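 Cells seeded at about 2 × 10^5 per dish and left overnight, then exposed to drug for 48 h. Collected, washed in PBS, fixed in 70% EtOH at -20 °C overnight, treated with RNase A (100 µg/mL) at 37 °C for 30 min, stained with propidium iodide (40 µg/mL final) at room temperature, and phase distribution read by flow cytometry.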

Assay [8] in a line: Cell cycle arrest in multidrug resistant human HepG2/Dox cells assessed as accumulation in G0/G1 phase at 50 uM. It counts as functional, cell-based. Put shortly:
as §1

The subject of assay [9] is HepG2. The experiment in a line: Cell cycle arrest in human HepG2 cells assessed as accumulation in subG1 phase at 0.2 uM. It counts as functional. Put shortly:
as §3

Assay [10] deals with HepG2. The experiment in a line: Cell cycle arrest in human HepG2 cells assessed as accumulation in G0/G1 phase at 0.2 uM. It counts as functional. Put shortly:
as §3

The nature of assay [11]: Cell cycle arrest in multidrug resistant human HepG2/Dox cells assessed as accumulation in subG1 phase at 10 uM. It counts as functional, cell-based. Put shortly:
as §1

The test system of assay [12] is HepG2. The experiment in a line: Growth inhibition of human HepG2 cells after 72 hrs by SRB assay. It counts as functional, cell-based. As to conditions: HepG2, 72 h. In outline:
as §2

Assay [13] can be described thus: Cell cycle arrest in multidrug resistant human HepG2/Dox cells assessed as accumulation in G2/M phase at 10 uM. It counts as functional, cell-based. Put shortly: as §1
The nature of assay [14]: Cell cycle arrest in multidrug resistant human HepG2/Dox cells assessed as accumulation in G0/G1 phase at 1 uM. The class given is functional, cell-based. In outline:
as §1

A short description of assay [15]: Cell cycle arrest in multidrug resistant human HepG2/Dox cells assessed as accumulation in G2/M phase at 1 uM. It counts as functional, cell-based. In outline: as §1
The nature of assay [16]: Cell cycle arrest in multidrug resistant human HepG2/Dox cells assessed as accumulation in subG1 phase at 50 uM. It counts as functional, cell-based. Put shortly: as §1
A short description of assay [17]: Cell cycle arrest in multidrug resistant human HepG2/Dox cells assessed as accumulation in S phase at 10 uM. The class given is functional, cell-based. In outline: as §1
The test system of assay [18] is HepG2. Put plainly: Cell cycle arrest in human HepG2 cells assessed as accumulation in G2/M phase at 0.2 uM. It counts as functional. In outline: as §3

On to `COc1cccc2c1C(=O)c1c(O)c3c(c(O)c1C2=O)C[C@@](O)(C(=O)CO)C[C@@H]3O[C@H]1C[C@H](N)[C@H](O)[C@H](C)O1` [DOXORUBICIN], for which the Activity in assay [1] stood at 2.4%; in assay [3], 7.7%; in [4] it was 73.4%; in assay [5], 5.6%; in assay [6] it was 24.8%; in assay [7], 8.9%. The Activity turned out to be 12% in assay [8]; 0.9% in [9]; 4.9% in assay [10]; 3.4% in assay [11]; 60.8% in assay [13]; 51.3% in [14]. For the same molecule, the Activity worked out at 33.5% in assay [15], 4.9% in [16], 6.9% in assay [17] and 76.6% in [18]. Moreover, the figures for the IC50 in [2] and in assay [12] were 8.6 µM and 0.17 µM, respectively.

The IC50 is the concentration needed to halve the response being measured. High values mean weaker potency in that assay, low ones greater potency in that assay.
